Results taken from ChEMBL document CHEMBL1144994, “Metal coordination-based inhibitors of adenylyl cyclase: novel potent P-site antagonists” (J Med Chem, 2003).
pIC50: −log10 of the molar value.

The compounds below were run against Adenylate cyclase type 5 (Homo sapiens, UniProt O95622) (assay: Inhibitory activity against recombinant human adenylate cyclase 5 expressed in HEK293 cells.).
Format: cell-based
Procedure, shortened: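 Membranes from HEK293 cells expressing human type V AC (1.4 µg/mL protein), stimulated with 25 nM activated recombinant GsR. Buffer: 60 mM HEPES pH 8.0, 0.6 mM EDTA, 0.01% BSA, 1 mM ATP, 2 mM IBMX, 2 mM MgCl₂. Reaction 30 min at 30 °C. cAMP product quantified by flash plate. Inhibition calculated against compound-free controls.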

Sequence of Adenylate cyclase type 5 (O95622 whole entry): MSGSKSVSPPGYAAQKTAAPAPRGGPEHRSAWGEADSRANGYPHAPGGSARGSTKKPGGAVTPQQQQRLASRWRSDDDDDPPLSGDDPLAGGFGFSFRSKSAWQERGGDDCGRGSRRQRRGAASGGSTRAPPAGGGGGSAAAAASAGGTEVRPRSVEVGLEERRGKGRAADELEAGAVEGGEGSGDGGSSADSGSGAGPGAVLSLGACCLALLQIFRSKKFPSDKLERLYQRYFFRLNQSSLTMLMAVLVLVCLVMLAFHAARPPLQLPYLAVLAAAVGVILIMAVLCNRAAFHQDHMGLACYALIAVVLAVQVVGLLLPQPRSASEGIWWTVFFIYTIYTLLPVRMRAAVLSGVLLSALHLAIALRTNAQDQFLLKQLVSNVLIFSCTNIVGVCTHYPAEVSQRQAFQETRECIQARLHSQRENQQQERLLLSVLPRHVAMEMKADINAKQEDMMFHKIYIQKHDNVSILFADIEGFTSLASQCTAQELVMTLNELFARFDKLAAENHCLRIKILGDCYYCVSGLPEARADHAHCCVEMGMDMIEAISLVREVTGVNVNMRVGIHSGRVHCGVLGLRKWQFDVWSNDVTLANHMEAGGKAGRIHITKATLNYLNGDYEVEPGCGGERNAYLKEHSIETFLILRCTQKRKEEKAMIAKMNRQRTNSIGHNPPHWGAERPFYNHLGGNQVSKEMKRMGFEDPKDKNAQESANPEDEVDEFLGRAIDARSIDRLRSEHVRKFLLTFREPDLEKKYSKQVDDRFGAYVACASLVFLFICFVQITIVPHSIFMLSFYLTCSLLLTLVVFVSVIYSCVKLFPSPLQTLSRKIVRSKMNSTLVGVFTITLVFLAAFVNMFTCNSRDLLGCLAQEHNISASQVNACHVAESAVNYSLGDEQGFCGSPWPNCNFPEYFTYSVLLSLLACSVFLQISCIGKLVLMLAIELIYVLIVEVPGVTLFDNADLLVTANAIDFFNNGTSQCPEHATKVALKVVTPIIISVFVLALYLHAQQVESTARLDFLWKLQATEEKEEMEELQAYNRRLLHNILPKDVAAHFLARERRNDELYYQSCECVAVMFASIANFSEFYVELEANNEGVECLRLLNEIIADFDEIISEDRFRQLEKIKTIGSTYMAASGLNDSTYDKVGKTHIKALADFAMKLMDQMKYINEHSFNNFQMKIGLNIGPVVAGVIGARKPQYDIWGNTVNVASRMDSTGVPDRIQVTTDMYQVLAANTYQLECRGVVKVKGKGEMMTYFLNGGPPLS

Row | Structure (SMILES) | pIC50
1 | Nc1ncnc2c1ncn2[C@H]1CC[C@H](CC(=O)O)C1 | < 4.00
2 | Nc1ncnc2c1ncn2[C@H]1CC[C@@H](CC(=O)O)C1 | < 3.70
3 | Nc1ncnc2c1ncn2[C@@H]1C=C[C@H](CC(=O)O)C1 | 4.14
4 | Nc1ncnc2c1ncn2[C@H]1C=C[C@@H](CC(=O)NO)C1 | 4.79
5 | Nc1ncnc2c1ncn2[C@H]1CC[C@H](OCC(=O)NO)C1 | 4.97
6 | Nc1ncnc2c1ncn2[C@@H]1C=C[C@@H](CC(=O)O)C1 | < 3.70
7 | Nc1ncnc2c1ncn2[C@H]1C=C[C@H](OCC(=O)NO)C1 | 4.87
8 | Nc1ncnc2c1ncn2[C@@H]1C=C[C@@H](C(=O)NO)C1 | 4.00
9 | Nc1ncnc2c1ncn2[C@H]1CC[C@@H](CC(=O)NO)C1 | 4.60
10 | Nc1ncnc2c1ncn2[C@@H]1CC[C@H](CC(=O)NO)C1 | 4.26
11 | Nc1ncnc2c1ncn2[C@@H]1CC[C@@H](CC(=O)O)C1 | 4.54
12 | Nc1ncnc2c1ncn2[C@H]1C=C[C@@H](CC(=O)O)C1 | < 3.70
13 | Nc1ncnc2c1ncn2[C@@H]1CC[C@H](C(=O)NO)C1 | < 4.15
14 | Nc1ncnc2c1ncn2[C@H]1C=C[C@@H](C(=O)NO)C1 | 3.73
15 | Nc1ncnc2c1ncn2[C@@H]1CC[C@H](CC(=O)O)C1 | < 3.70
16 | Nc1ncnc2c1ncn2[C@@H]1C=C[C@H](C(=O)NO)C1 | < 3.70
17 | Nc1ncnc2c1ncn2[C@@H]1CC[C@@H](C(=O)NO)C1 (single isomer, unassigned) | 4.11

Compounds with a higher pIC50, results first:

Row | pIC50 | Structure (SMILES)
18 | 5.03 | Nc1ncnc2c1ncn2[C@H]1CC[C@H](CC(=O)NO)C1
19 | 5.09 | Nc1ncnc2c1ncn2[C@H]1C=C[C@H](CC(=O)O)C1
20 | 5.31 | Nc1ncnc2c1ncn2[C@H]1C=C[C@H](C(=O)NO)C1
21 | 5.34 | Nc1ncnc2c1ncn2[C@H]1CC[C@@H](C(=O)NO)C1
22 | 5.37 | Nc1ncnc2c1ncn2[C@@H]1C=C[C@@H](CC(=O)NO)C1
23 | 5.59 | Nc1ncnc2c1ncn2[C@@H]1C=C[C@H](CC(=O)NO)C1
24 | 6.22 | Nc1ncnc2c1ncn2[C@@H]1CC[C@@H](CC(=O)NO)C1
25 | 6.40 | Nc1ncnc2c1ncn2[C@H]1C=C[C@H](CC(=O)NO)C1
26 | 6.70 | Nc1ncnc2c1ncn2[C@H]1CC[C@H](C(=O)NO)C1 (single isomer, unassigned)
